{"source": "ChEMBL document CHEMBL1140708", "about": "“Synthesis and in vivo evaluation of halogenated N,N-dimethyl-2-(2'-amino-4'-hydroxymethylphenylthio)benzylamine derivatives as PET serotonin transporter ligands” (J Med Chem, 2008)", "key": {"[1]": {"target": "Sodium-dependent dopamine transporter (Homo sapiens, UniProt Q01959)", "sequence (Q01959 whole entry)": "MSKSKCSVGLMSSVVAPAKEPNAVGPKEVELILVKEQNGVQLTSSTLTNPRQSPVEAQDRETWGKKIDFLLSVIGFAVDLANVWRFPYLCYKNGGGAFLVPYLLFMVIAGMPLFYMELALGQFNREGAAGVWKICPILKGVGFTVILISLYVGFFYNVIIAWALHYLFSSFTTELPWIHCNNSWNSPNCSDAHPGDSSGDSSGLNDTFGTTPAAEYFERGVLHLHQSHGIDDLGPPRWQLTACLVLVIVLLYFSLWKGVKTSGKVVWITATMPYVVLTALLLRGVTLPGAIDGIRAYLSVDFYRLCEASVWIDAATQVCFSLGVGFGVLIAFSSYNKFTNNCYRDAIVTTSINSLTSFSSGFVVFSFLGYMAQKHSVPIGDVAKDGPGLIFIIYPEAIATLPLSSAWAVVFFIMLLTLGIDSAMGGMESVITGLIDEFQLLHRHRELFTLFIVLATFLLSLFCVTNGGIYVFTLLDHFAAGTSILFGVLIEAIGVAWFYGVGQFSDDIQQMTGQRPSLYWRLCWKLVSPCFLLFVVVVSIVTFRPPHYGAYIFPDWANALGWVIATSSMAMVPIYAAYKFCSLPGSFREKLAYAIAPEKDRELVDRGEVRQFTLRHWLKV", "assay": "Displacement of [125I]RTI-55 from human DAT expressed in MDCK cells", "assay_type": "cell-based", "in_short": "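MDCK cells stably expressing hDAT, grown to confluency in DMEM with 10% FBS and Geneticin, harvested in PBS/0.53 mM EDTA. Membranes (30–70 µg protein) were incubated 1 h at room temperature with 2.0 nM [125I]RTI-55 in 42 mM sodium phosphate/320 mM sucrose, pH 7.4. Competitor: 12 concentrations, 10^-13 to 10^-5 M, in triplicate. Filtered through PEI-soaked GF/B filters; Ki averaged over ≥2 assays.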"}, "Homo sapiens [2]": {"species_on_record": "Homo sapiens", "assay": "Selectivity for human DAT to human SERT", "in_short": "(§1)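 Ratio of Ki at hDAT or hNET to Ki at hSERT. Ki values come from competition binding on transfected cell membranes: [125I]RTI-55 (MDCK-hDAT), [3H]nisoxetine (HEK-hNET) or [3H]citalopram (HEK-hSERT); 12 competitor concentrations from 10^-13 to 10^-5 M.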"}, "Homo sapiens [3]": {"species_on_record": "Homo sapiens", "assay": "Selectivity for human NET to human SERT", "in_short": "as §1"}, "[4]": {"target": "Sodium-dependent serotonin transporter (Homo sapiens, UniProt P31645)", "sequence (P31645 whole entry)": "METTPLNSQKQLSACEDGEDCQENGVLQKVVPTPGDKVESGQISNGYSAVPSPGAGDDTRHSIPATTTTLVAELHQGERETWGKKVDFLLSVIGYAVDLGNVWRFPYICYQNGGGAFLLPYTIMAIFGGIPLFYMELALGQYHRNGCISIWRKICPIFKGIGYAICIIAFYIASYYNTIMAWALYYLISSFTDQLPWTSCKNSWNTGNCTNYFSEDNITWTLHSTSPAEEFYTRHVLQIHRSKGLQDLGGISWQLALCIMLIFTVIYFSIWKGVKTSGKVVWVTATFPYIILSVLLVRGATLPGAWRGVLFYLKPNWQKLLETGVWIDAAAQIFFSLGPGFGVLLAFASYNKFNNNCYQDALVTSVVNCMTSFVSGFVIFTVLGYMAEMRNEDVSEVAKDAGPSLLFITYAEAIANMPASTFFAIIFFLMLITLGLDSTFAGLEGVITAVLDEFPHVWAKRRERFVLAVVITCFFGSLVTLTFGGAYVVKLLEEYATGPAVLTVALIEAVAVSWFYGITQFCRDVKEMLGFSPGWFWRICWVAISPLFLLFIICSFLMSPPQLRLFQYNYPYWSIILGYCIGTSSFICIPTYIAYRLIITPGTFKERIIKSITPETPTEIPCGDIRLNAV", "assay": "Displacement of [3H]citalopram from human SERT expressed in HEK293 cells", "assay_type": "cell-based", "in_short": "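Membranes (30–70 µg protein) from HEK-293 cells stably expressing hSERT, grown in DMEM/10% FBS/Geneticin. Incubated 2 h at room temperature with [3H]citalopram in 53 mM Tris, 126 mM NaCl, 5.3 mM KCl, pH 7.9. Competitor: 12 concentrations, 10^-13 to 10^-5 M, in triplicate. Rapid filtration on GF/B with cold buffer washes; Ki averaged from ≥2 separate assays.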"}, "[5]": {"target": "Sodium-dependent noradrenaline transporter (Homo sapiens, UniProt P23975)", "sequence (P23975 whole entry)": "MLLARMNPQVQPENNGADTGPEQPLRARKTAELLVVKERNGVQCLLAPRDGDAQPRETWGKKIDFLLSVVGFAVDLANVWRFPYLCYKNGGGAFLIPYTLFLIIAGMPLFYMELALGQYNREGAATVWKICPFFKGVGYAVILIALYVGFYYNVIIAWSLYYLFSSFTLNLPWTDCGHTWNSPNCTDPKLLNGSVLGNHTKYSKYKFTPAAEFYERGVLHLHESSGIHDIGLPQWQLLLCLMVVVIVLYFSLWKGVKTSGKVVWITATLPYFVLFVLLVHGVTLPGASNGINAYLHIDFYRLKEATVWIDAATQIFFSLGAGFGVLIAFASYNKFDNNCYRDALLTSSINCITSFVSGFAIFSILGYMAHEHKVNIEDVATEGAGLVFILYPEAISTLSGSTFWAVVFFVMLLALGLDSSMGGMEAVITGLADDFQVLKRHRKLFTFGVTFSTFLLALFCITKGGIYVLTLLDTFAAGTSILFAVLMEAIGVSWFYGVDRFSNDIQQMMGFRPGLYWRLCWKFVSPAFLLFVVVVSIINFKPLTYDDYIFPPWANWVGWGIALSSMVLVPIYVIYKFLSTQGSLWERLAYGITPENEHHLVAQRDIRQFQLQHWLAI", "assay": "Displacement of [3H]nisoxetine from human NET t expressed in HEK293 cells", "assay_type": "cell-based", "in_short": "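Membranes (30–70 µg protein) from HEK-293 cells stably expressing hNET. Equilibrium with [3H]nisoxetine for 4 h at 4 °C in 53 mM Tris, 320 mM NaCl, 5.3 mM KCl, pH 7.4 at 4 °C. Competitor: 12 concentrations, 10^-13 to 10^-5 M, in triplicate. Ended by vacuum filtration through PEI-presoaked GF/B filters; Ki averaged from at least two assays, each in duplicate.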"}, "[6]": {"assay": "Partition coefficient, log P at pH 7.4", "assay_type": "physicochemical", "conditions": "octanol/water", "in_short": "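Each 11C-labelled radiotracer was partitioned between 1-octanol and 0.02 M phosphate buffer at pH 7.4.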"}, "Occipital cortex [7]": {"test_system": "Occipital cortex", "assay": "Drug uptake in cynomolgus monkey occipital cortex in presence of citalopram after 115 mins", "assay_type": "ADME, tissue-based, Macaca fascicularis", "conditions": "in vivo", "in_short": "(§2)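 Chase microPET scans in the same male cynomolgus monkey after i.v. 11C radiotracer (6.90–18.10 mCi). R,S-citalopram·HBr, 1.5 mg/kg, was given i.v. as a 30 s bolus at 45 min (ratios at 45 and 85 min) or 60 min (ratios at 55 and 115 min) post-tracer. Value is the region-to-cerebellum activity ratio before and after citalopram.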"}, "Medulla [8]": {"test_system": "Medulla", "assay": "Drug uptake in cynomolgus monkey medulla after 55 mins", "assay_type": "ADME, tissue-based, Macaca fascicularis, Medulla of organ", "conditions": "in vivo", "in_short": "as §2"}, "Putamen [9]": {"test_system": "Putamen", "assay": "Drug uptake in cynomolgus monkey putamen in presence of citalopram after 115 mins", "assay_type": "ADME, tissue-based, Macaca fascicularis", "conditions": "in vivo", "in_short": "as §2"}, "Thalamus [10]": {"test_system": "Thalamus", "assay": "Drug uptake in cynomolgus monkey thalamus in presence of citalopram after 115 mins", "assay_type": "ADME, tissue-based, Macaca fascicularis", "conditions": "in vivo", "in_short": "as §2"}, "Midbrain [11]": {"test_system": "Midbrain", "assay": "Drug uptake in cynomolgus monkey midbrain after 85 mins", "assay_type": "ADME, tissue-based, Macaca fascicularis", "conditions": "in vivo", "in_short": "(§3)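 Baseline microPET (Concorde P4) scans in one anesthetized adult male cynomolgus monkey (7.50–8.35 kg) after i.v. radiotracer. Attenuation correction used a 68Ge transmission scan; OSEM reconstruction, 3 mm resolution. Value is the region-of-interest to cerebellum activity ratio at 85 min post-injection.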"}, "Frontal cortex [12]": {"test_system": "Frontal cortex", "assay": "Drug uptake in cynomolgus monkey frontal cortex in presence of citalopram after 115 mins", "assay_type": "ADME, tissue-based, Macaca fascicularis", "conditions": "in vivo", "in_short": "as §2"}, "Putamen [13]": {"test_system": "Putamen", "assay": "Drug uptake in cynomolgus monkey putamen after 85 mins", "assay_type": "ADME, tissue-based, Macaca fascicularis", "conditions": "in vivo", "in_short": "as §3"}, "Caudate [14]": {"test_system": "Caudate", "assay": "Drug uptake in cynomolgus monkey caudate in presence of citalopram after 115 mins", "assay_type": "ADME, tissue-based, Macaca fascicularis, Caudate nucleus", "conditions": "in vivo", "in_short": "as §2"}, "Frontal cortex [15]": {"test_system": "Frontal cortex", "assay": "Drug uptake in cynomolgus monkey frontal cortex after 85 mins", "assay_type": "ADME, tissue-based, Macaca fascicularis", "conditions": "in vivo", "in_short": "as §3"}, "Medulla [16]": {"test_system": "Medulla", "assay": "Drug uptake in cynomolgus monkey medulla in presence of citalopram after 115 mins", "assay_type": "ADME, tissue-based, Macaca fascicularis, Medulla of organ", "conditions": "in vivo", "in_short": "as §2"}, "Midbrain [17]": {"test_system": "Midbrain", "assay": "Drug uptake in cynomolgus monkey midbrain in presence of citalopram after 115 mins", "assay_type": "ADME, tissue-based, Macaca fascicularis", "conditions": "in vivo", "in_short": "as §2"}, "Midbrain [18]": {"test_system": "Midbrain", "assay": "Drug uptake in cynomolgus monkey midbrain after 55 mins", "assay_type": "ADME, tissue-based, Macaca fascicularis", "conditions": "in vivo", "in_short": "as §2"}, "Occipital cortex [19]": {"test_system": "Occipital cortex", "assay": "Drug uptake in cynomolgus monkey occipital cortex after 55 mins", "assay_type": "ADME, tissue-based, Macaca fascicularis", "conditions": "in vivo", "in_short": "as §2"}, "Pons [20]": {"test_system": "Pons", "assay": "Drug uptake in cynomolgus monkey pons after 85 mins", "assay_type": "ADME, tissue-based, Macaca fascicularis", "conditions": "in vivo", "in_short": "as §3"}, "Medulla [21]": {"test_system": "Medulla", "assay": "Drug uptake in cynomolgus monkey medulla after 85 mins", "assay_type": "ADME, tissue-based, Macaca fascicularis, Medulla of organ", "conditions": "in vivo", "in_short": "as §3"}, "Caudate [22]": {"test_system": "Caudate", "assay": "Drug uptake in cynomolgus monkey caudate after 55 mins", "assay_type": "ADME, tissue-based, Macaca fascicularis, Caudate nucleus", "conditions": "in vivo", "in_short": "as §2"}, "Thalamus [23]": {"test_system": "Thalamus", "assay": "Drug uptake in cynomolgus monkey thalamus after 85 mins", "assay_type": "ADME, tissue-based, Macaca fascicularis", "conditions": "in vivo", "in_short": "as §3"}, "Thalamus [24]": {"test_system": "Thalamus", "assay": "Drug uptake in cynomolgus monkey thalamus after 55 mins", "assay_type": "ADME, tissue-based, Macaca fascicularis", "conditions": "in vivo", "in_short": "as §2"}, "Frontal cortex [25]": {"test_system": "Frontal cortex", "assay": "Drug uptake in cynomolgus monkey frontal cortex after 55 mins", "assay_type": "ADME, tissue-based, Macaca fascicularis", "conditions": "in vivo", "in_short": "as §2"}, "Occipital cortex [26]": {"test_system": "Occipital cortex", "assay": "Drug uptake in cynomolgus monkey occipital cortex after 85 mins", "assay_type": "ADME, tissue-based, Macaca fascicularis", "conditions": "in vivo", "in_short": "as §3"}, "Putamen [27]": {"test_system": "Putamen", "assay": "Drug uptake in cynomolgus monkey putamen after 55 mins", "assay_type": "ADME, tissue-based, Macaca fascicularis", "conditions": "in vivo", "in_short": "as §2"}, "Pons [28]": {"test_system": "Pons", "assay": "Drug uptake in cynomolgus monkey pons after 55 mins", "assay_type": "ADME, tissue-based, Macaca fascicularis", "conditions": "in vivo", "in_short": "as §2"}, "Pons [29]": {"test_system": "Pons", "assay": "Drug uptake in cynomolgus monkey pons in presence of citalopram after 115 mins", "assay_type": "ADME, tissue-based, Macaca fascicularis", "conditions": "in vivo", "in_short": "as §2"}, "Caudate [30]": {"test_system": "Caudate", "assay": "Drug uptake in cynomolgus monkey caudate after 85 mins", "assay_type": "ADME, tissue-based, Macaca fascicularis, Caudate nucleus", "conditions": "in vivo", "in_short": "as §3"}}, "data": [{"smiles": "CN(C)Cc1cc(F)ccc1Sc1ccc(CO)cc1N", "values": [{"measurement": "Ki", "setting": "[1]", "value": "> 2000", "unit": "nM"}, {"measurement": "Ratio Ki", "setting": "Homo sapiens [2]", "value": "> 1000"}, {"measurement": "Ratio Ki", "setting": "Homo sapiens [3]", "value": 490}, {"measurement": "Ki", "setting": "[4]", "value": 1.26, "unit": "nM"}, {"measurement": "Ki", "setting": "[5]", "value": 618, "unit": "nM"}]}, {"smiles": "CN(C)Cc1ccccc1Sc1ccc(CO)cc1N", "values": [{"measurement": "logD", "setting": "[6]", "value": 1.6}, {"measurement": "Ki", "setting": "[1]", "value": "> 1000", "unit": "nM"}, {"measurement": "Ratio Ki", "setting": "Homo sapiens [2]", "value": "> 1000"}, {"measurement": "Ratio Ki", "setting": "Homo sapiens [3]", "value": 532}]}, {"smiles": "CN([11CH3])Cc1cc(Br)ccc1Sc1ccc(CO)cc1N", "values": [{"measurement": "Ratio", "setting": "Occipital cortex [7]", "value": 1.1}, {"measurement": "logD", "setting": "[6]", "value": 2.63}, {"measurement": "Ratio", "setting": "Medulla [8]", "value": 2.3}, {"measurement": "Ratio", "setting": "Putamen [9]", "value": 1.2}, {"measurement": "Ratio", "setting": "Thalamus [10]", "value": 1.4}, {"measurement": "Ratio", "setting": "Midbrain [11]", "value": 3.24}, {"measurement": "Ratio", "setting": "Frontal cortex [12]", "value": 1}, {"measurement": "Ratio", "setting": "Putamen [13]", "value": 2.4}, {"measurement": "Ratio", "setting": "Caudate [14]", "value": 1}, {"measurement": "Ratio", "setting": "Frontal cortex [15]", "value": 1.06}, {"measurement": "Ratio", "setting": "Medulla [16]", "value": 1.1}, {"measurement": "Ratio", "setting": "Midbrain [17]", "value": 1.2}, {"measurement": "Ratio", "setting": "Midbrain [18]", "value": 2.4}, {"measurement": "Ratio", "setting": "Occipital cortex [19]", "value": 1.35}, {"measurement": "Ratio", "setting": "Pons [20]", "value": 2.8}, {"measurement": "Ratio", "setting": "Medulla [21]", "value": 2.6}, {"measurement": "Ratio", "setting": "Caudate [22]", "value": 1.4}, {"measurement": "Ratio", "setting": "Thalamus [23]", "value": 2.3}, {"measurement": "Ratio", "setting": "Thalamus [24]", "value": 1.8}, {"measurement": "Ratio", "setting": "Frontal cortex [25]", "value": 1}, {"measurement": "Ratio", "setting": "Occipital cortex [26]", "value": 1.34}, {"measurement": "Ratio", "setting": "Putamen [27]", "value": 1.6}, {"measurement": "Ratio", "setting": "Pons [28]", "value": 2}, {"measurement": "Ratio", "setting": "Pons [29]", "value": 1.23}, {"measurement": "Ratio", "setting": "Caudate [30]", "value": 1.7}]}]}
